We go through 9 molecules from ChEMBL document CHEMBL1128535, “Synthesis using a Fmoc-based strategy and biological activities of some reduced peptide bond pseudopeptide analogues of dynorphin A1” (J Med Chem, 1995).

Assay [1] can be described thus: Selectivity as ratio of IC50 for delta and mu opioid receptors. The note with it: Cavia porcellus.
Another assay deals with Mu-type opioid receptor (Cavia porcellus, UniProt P97266). The experiment in a line: Binding affinity against Opioid receptor mu 1 from Guinea pig brain homogenate using [3H]DAMGO. In kind it is tissue-based.
Sequence of Mu-type opioid receptor (P97266 whole entry): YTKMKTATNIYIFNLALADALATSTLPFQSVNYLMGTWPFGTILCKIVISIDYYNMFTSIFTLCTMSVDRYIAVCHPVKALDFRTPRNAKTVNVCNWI
The species entered for assay [2] is Cavia porcellus. The experiment in a line: Binding affinity against smooth muscle tissue of Guinea pig ileum. In kind it is functional. The procedure, abridged:
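Longitudinal muscle–myenteric plexus strips from male Hartley guinea pigs (250–500 g) in oxygenated Krebs buffer at 37 °C under 1 g tension. Transmural stimulation at 0.1 Hz, 0.4 ms, supramaximal voltage, with no peptidase inhibitors. Cumulative agonist doses every 3 min; % inhibition of contraction height measured. IC50 from a Hill-equation fit of mean data from 2–4 tissues.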

The target of assay [3] is Kappa-type opioid receptor (Cavia porcellus, UniProt P41144). The experiment in a line: Binding affinity against Opioid receptor kappa 1 of Guinea pig brain homogenate using [3H]U-69593. It is filed as tissue-based.
Sequence of Kappa-type opioid receptor (P41144 whole entry): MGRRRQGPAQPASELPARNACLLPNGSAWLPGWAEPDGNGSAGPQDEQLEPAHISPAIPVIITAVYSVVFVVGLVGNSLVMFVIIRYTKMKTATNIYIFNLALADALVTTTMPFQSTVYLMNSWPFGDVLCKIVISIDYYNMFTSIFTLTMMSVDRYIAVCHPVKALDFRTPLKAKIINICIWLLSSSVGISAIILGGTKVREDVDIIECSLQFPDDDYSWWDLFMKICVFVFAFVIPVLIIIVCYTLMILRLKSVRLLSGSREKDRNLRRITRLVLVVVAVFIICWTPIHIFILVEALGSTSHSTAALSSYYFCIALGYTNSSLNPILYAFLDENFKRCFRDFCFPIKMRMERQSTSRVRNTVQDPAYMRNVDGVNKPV
Assay [4] addresses Kappa-type opioid receptor (Cavia porcellus) (UniProt P41144). The experiment in a line: Ratio of IC50 for central and peripheral kappa opioid receptor binding in guinea pig.
The species named for assay [5] is Cavia porcellus. The experiment in a line: Selectivity as ratio of IC50 for mu and kappa opioid receptors.

*1 amine or outer side, *2 acyl side, *3 side chain or, on linkers, in order; H or OH if unused. Where a SMILES comes first, the peptide text is derived from it. Side-chain parts run from the residue outwards. [ ]: non-standard residue; d: D form. The star is where a group is joined. X2 = CC[C@H](C)[C@H](NC[C@H](CCCCN)N*)C(=O)N[C@@H](CCCN=C(N)N)C(=O)N1CCC[C@H]1C(=O)N[C@@H](CCCCN)C(N)=O; N(2-aminoethyl)Phe = O=C([C@H](Cc1ccccc1)N(CCN[*:3])[*:1])[*:2]; X4 = CC(C)C[C@@H](CN([C@@H](CCCN=C(N)N)C(=O)[*:2])[*:1])N[*:3]; X5 = NCCCC[C@@H](CN([C@@H](CCCN=C(N)N)C(=O)[*:2])[*:1])N[*:3]; X1 = CC(C)C[C@@H](C(=O)[*:2])N(C[C@H](Cc1ccccc1)N[*:3])[*:1]

Sequence of Kappa-type opioid receptor (Cavia porcellus) (P41144 whole entry): as above

Turning to `CC[C@H](C)[C@H](NC(=O)[C@H](CCCN=C(N)N)NC(=O)[C@H](CCCN=C(N)N)NC(=O)[C@H](CC(C)C)NC(=O)[C@H](Cc1ccccc1)NC(=O)CNC(=O)CNC[C@@H](N)Cc1ccc(O)cc1)C(=O)N[C@@H](CCCN=C(N)N)C(=O)N1CCC[C@H]1C(=O)N[C@@H](CCCCN)C(N)=O`, the Selectivity amounted to 25 in assay [1] and 12 in the assay listed under Cavia porcellus [5]. In addition, the concentration for half-maximal inhibition (IC50) stood at 96 nM on Mu-type opioid receptor, 308 nM in the assay listed under Cavia porcellus [2] and 8 nM in assay [3]. The Ratio in assay [4] was determined as 38.5.

For the molecule `CC[C@H](C)[C@H](NC(=O)[C@H](CCCN=C(N)N)NC(=O)[C@H](CCCN=C(N)N)NC(=O)[C@H](CC(C)C)NC(=O)[C@H](Cc1ccccc1)NC(=O)CNC(=O)CNC(=O)[C@@H](N)Cc1ccc(O)cc1)C(=O)N[C@@H](CCCCN)CN1CCC[C@H]1C(=O)N[C@@H](CCCCN)C(N)=O`, the half-maximal inhibitory concentration (IC50) at Mu-type opioid receptor is 5.2 nM; in the assay filed under Cavia porcellus [2], 2.1 nM; in assay [3], 0.24 nM.

With `CC[C@H](C)[C@@H](CN[C@@H](CCCN=C(N)N)C(=O)N1CCC[C@H]1C(=O)N[C@@H](CCCCN)C(N)=O)NC(=O)[C@H](CCCN=C(N)N)NC(=O)[C@H](CCCN=C(N)N)NC(=O)[C@H](CC(C)C)NC(=O)[C@H](Cc1ccccc1)NC(=O)CNC(=O)CNC(=O)[C@@H](N)Cc1ccc(O)cc1`, the results for the half-inhibitory concentration (IC50) (at Mu-type opioid receptor; in the assay listed under Cavia porcellus [2]; in assay [3]) were 4 nM, 3.7 nM and 0.36 nM, respectively.

On to `CC[C@H](C)[C@H](NC(=O)[C@H](CCCN=C(N)N)NC[C@H](CCCCN)NC(=O)[C@H](CC(C)C)NC(=O)[C@H](Cc1ccccc1)NC(=O)CNC(=O)CNC(=O)[C@@H](N)Cc1ccc(O)cc1)C(=O)N[C@@H](CCCN=C(N)N)C(=O)N1CCC[C@H]1C(=O)N[C@@H](CCCCN)C(N)=O`, for which the half-inhibitory concentration (IC50) at Mu-type opioid receptor was 9 nM; in the assay filed under Cavia porcellus [2] it was 70.6 nM; in assay [3] it was 0.9 nM.

With `CC[C@H](C)[C@H](NC[C@H](CCCCN)NC(=O)[C@H](CCCN=C(N)N)NC(=O)[C@H](CC(C)C)NC(=O)[C@H](Cc1ccccc1)NC(=O)CNC(=O)CNC(=O)[C@@H](N)Cc1ccc(O)cc1)C(=O)N[C@@H](CCCN=C(N)N)C(=O)N1CCC[C@H]1C(=O)N[C@@H](CCCCN)C(N)=O` (H-YGGFLR-X2), the IC50 on Mu-type opioid receptor was determined as 9.2 nM; in the assay listed under Cavia porcellus [2] it was 2.8 nM; in assay [3], 0.16 nM.

On to `CC[C@H](C)[C@H](NC(=O)[C@H](CCCN=C(N)N)NC(=O)[C@H](CCCN=C(N)N)NC(=O)[C@H](CC(C)C)NC(=O)[C@H](Cc1ccccc1)NCCNC(=O)CNC(=O)[C@@H](N)Cc1ccc(O)cc1)C(=O)N[C@@H](CCCN=C(N)N)C(=O)N1CCC[C@H]1C(=O)N[C@@H](CCCCN)C(N)=O` (H-[N(2-aminoethyl)Phe]([Gly-Tyr])LRRIRPK-NH2), for which the IC50 at Mu-type opioid receptor was 1040 nM; in the assay listed under Cavia porcellus [2], 20.5 nM; in assay [3], 17 nM.

In the case of `CC[C@H](C)[C@H](NC(=O)[C@H](CCCN=C(N)N)NC(=O)[C@H](CCCN=C(N)N)NC(=O)[C@H](CC(C)C)NC[C@H](Cc1ccccc1)NC(=O)CNC(=O)CNC(=O)[C@@H](N)Cc1ccc(O)cc1)C(=O)N[C@@H](CCCN=C(N)N)C(=O)N1CCC[C@H]1C(=O)N[C@@H](CCCCN)C(N)=O` (H-[X1]([Gly-Gly-Tyr])RRIRPK-NH2), the figures for the half-inhibitory concentration (IC50) (on Mu-type opioid receptor; in the assay listed under Cavia porcellus [2]; in assay [3]) were 12 nM, 16.6 nM and 0.55 nM, respectively.

Consider `CC[C@H](C)[C@H](NC(=O)[C@H](CCCN=C(N)N)NC(=O)[C@H](CCCN=C(N)N)NC[C@H](CC(C)C)NC(=O)[C@H](Cc1ccccc1)NC(=O)CNC(=O)CNC(=O)[C@@H](N)Cc1ccc(O)cc1)C(=O)N[C@@H](CCCN=C(N)N)C(=O)N1CCC[C@H]1C(=O)N[C@@H](CCCCN)C(N)=O` (H-[X4]([Phe-Gly-Gly-Tyr])RIRPK-NH2), for which the figures for the Selectivity (in assay [1]; in the assay listed under Cavia porcellus [5]) were 52 and 1, respectively. Moreover, the 50% inhibitory concentration (IC50) at Mu-type opioid receptor turned out to be 0.64 nM; in the assay listed under Cavia porcellus [2], 21 nM; in assay [3], 0.61 nM. For the same molecule, the Ratio in assay [4] was found to be 30.4.

As for `CC[C@H](C)[C@H](NC(=O)[C@H](CCCN=C(N)N)NC(=O)[C@H](CCCN=C(N)N)NC[C@H](CCCCN)NC(=O)[C@H](Cc1ccccc1)NC(=O)CNC(=O)CNC(=O)[C@@H](N)Cc1ccc(O)cc1)C(=O)N[C@@H](CCCN=C(N)N)C(=O)N1CCC[C@H]1C(=O)N[C@@H](CCCCN)C(N)=O` (H-[X5]([Phe-Gly-Gly-Tyr])RIRPK-NH2), the Selectivity in assay [1] amounted to 59. The Ratio in assay [4] stood at 78.4.
